pIC50: −log10 of the molar value. Calls of active or inactive are those of the source. No cut-off for these calls is given here.
Experiments:
[1] = tested on: HEK293; test: Antiproliferative activity against human HEK293 cells assessed as reduction in cell viability incubated for 24 hrs by MTT assay; type: functional, cell-based; details: HEK293, 24 h
In short: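 HEK-293 cells were treated with compound for 24 h, in parallel with the luciferase reporter assay. Viability was read by MTT absorbance at 570 nm, and IC50 was taken from three independent experiments.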

[2] = tested on: BXPC-3; test: Antiproliferative activity against human BxPC-3 cells assessed as reduction in cell viability incubated for 3 days by MTT assay; type: functional, cell-based; details: BXPC-3, 72 h
[3] = tested on: MIA PaCa-2; test: Antiproliferative activity against human MIA PaCa-2 cells assessed as reduction in cell viability incubated for 3 days by MTT assay; type: functional, cell-based; details: MIA PaCa-2, 72 h
In short: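 MTT assay. Cells were seeded at 3000–6000/well and incubated overnight, then exposed to compound or DMSO vehicle for 3 days in RPMI-1640 or DMEM with 10% FBS at 37 °C, 5% CO2. MTT (3 mg/ml) was added for 3 h at 37 °C, formazan was dissolved in DMSO and absorbance read at 570 nm. IC50 from three independent experiments, mean ± SD.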

[4] = molecular target: Signal transducer and activator of transcription 3 (Homo sapiens) (UniProt P40763); test: Inhibition of STAT3 phosphorylation in human BxPC-3 cells at 0.5 uM after 16 hrs by western blot analysis; type: cell-based
In short: (§1)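 Cells were seeded in 6-well plates (BxPC-3 500 × 10^3, MIA PaCa-2 200 × 10^3 cells/well) and exposed to compound for 16 h. Lysis was at 4 °C by sonication in Tris/NaCl/Triton/SDS buffer, pH 7.4, with protease and phosphatase inhibitors. Lysates were run on SDS-PAGE, transferred to PVDF and probed for STAT3, pSTAT3 and NQO1 with GAPDH as loading control. Immunoblots were imaged on an Odyssey system.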

[5] = molecular target: T1, Protein cereblon/Signal transducer and activator of transcription 3 (Homo sapiens, UniProt P40763+Q96SW2); test: Protac activity at CRBN/STAT3 in human BxPC-3 cells assessed as effect on STAT3 expression level at 0.5 uM incubated for 16 hrs by western blot analysis; type: cell-based
In short: (§2)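 BxPC-3 cells seeded at 500 × 10^3 per well in 6-well plates, treated 16 h. Sonication lysis at 4 °C in Tris/NaCl/Triton/SDS buffer pH 7.4 with protease and phosphatase inhibitors, BCA protein assay, SDS-PAGE, PVDF transfer. Probed for STAT3, pSTAT3 and NQO1 with GAPDH loading control; fluorescent secondary detection.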
Target sequence in this assay (P40763 2-770 limits assumed): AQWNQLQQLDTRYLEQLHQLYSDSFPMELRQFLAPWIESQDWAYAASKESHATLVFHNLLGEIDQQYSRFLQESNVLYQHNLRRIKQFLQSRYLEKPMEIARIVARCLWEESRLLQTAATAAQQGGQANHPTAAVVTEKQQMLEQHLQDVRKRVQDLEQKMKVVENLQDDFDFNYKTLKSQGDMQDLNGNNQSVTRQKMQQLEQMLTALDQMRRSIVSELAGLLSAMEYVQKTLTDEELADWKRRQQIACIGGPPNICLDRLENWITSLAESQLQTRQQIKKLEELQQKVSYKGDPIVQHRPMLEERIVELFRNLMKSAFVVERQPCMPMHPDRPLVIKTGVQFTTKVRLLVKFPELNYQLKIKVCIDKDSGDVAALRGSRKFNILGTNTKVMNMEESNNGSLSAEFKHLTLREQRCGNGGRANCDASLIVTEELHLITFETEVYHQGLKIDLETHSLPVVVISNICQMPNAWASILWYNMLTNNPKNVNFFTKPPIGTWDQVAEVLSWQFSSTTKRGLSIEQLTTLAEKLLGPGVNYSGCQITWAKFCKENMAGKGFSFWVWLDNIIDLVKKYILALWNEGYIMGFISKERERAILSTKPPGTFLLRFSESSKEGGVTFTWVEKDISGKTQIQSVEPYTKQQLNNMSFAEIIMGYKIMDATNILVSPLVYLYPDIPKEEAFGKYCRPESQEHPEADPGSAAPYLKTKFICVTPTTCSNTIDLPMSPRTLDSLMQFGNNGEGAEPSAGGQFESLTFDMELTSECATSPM
Target sequence in this assay (Q96SW2 whole entry partner): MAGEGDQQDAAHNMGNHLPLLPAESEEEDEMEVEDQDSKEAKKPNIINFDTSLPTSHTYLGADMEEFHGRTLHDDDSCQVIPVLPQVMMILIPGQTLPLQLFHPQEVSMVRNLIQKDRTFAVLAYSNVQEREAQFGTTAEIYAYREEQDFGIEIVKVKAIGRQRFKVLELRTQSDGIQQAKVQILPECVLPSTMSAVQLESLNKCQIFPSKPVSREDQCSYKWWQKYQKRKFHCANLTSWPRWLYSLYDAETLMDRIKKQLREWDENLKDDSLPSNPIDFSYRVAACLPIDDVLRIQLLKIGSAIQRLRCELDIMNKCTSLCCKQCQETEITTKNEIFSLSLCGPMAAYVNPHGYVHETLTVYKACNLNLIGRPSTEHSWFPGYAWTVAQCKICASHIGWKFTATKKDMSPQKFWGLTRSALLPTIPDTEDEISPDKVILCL

[6] = molecular target: Signal transducer and activator of transcription 3 (Homo sapiens) (UniProt P40763); test: Inhibition of STAT3 phosphorylation in human BxPC-3 cells at 5 uM after 16 hrs by western blot analysis; type: cell-based; in short: as §1
[7] = molecular target: T1, Protein cereblon/Signal transducer and activator of transcription 3; test: Protac activity at CRBN/STAT3 in human BxPC-3 cells assessed as effect on STAT3 expression level at 0.1 to 5 uM incubated for 16 hrs by western blot analysis; type: cell-based; details: dose 0.1-5 µM; in short: as §2
Target sequence in this assay (P40763 2-770 limits assumed): as the sequence (P40763 2-770 limits assumed) above
Target sequence in this assay (Q96SW2 whole entry partner): as the sequence (Q96SW2 whole entry partner) above

[8] = tested on: BXPC-3; test: Inhibition of colony formation in human BxPC-3 cells assessed as reduction in colony formation at 0.06 to 0.5 uM incubated for 7 to 10 days in presence of NQO1 inhibitor dicoumarol; details: dose 0.06-0.5 µM
[9] = molecular target: T1, Protein cereblon/Signal transducer and activator of transcription 3; test: Protac activity at CRBN/STAT3 in human BxPC-3 cells assessed as decrease in STAT3 expression level after 12 hrs by western blot analysis; type: cell-based
Target sequence in this assay (P40763 whole entry): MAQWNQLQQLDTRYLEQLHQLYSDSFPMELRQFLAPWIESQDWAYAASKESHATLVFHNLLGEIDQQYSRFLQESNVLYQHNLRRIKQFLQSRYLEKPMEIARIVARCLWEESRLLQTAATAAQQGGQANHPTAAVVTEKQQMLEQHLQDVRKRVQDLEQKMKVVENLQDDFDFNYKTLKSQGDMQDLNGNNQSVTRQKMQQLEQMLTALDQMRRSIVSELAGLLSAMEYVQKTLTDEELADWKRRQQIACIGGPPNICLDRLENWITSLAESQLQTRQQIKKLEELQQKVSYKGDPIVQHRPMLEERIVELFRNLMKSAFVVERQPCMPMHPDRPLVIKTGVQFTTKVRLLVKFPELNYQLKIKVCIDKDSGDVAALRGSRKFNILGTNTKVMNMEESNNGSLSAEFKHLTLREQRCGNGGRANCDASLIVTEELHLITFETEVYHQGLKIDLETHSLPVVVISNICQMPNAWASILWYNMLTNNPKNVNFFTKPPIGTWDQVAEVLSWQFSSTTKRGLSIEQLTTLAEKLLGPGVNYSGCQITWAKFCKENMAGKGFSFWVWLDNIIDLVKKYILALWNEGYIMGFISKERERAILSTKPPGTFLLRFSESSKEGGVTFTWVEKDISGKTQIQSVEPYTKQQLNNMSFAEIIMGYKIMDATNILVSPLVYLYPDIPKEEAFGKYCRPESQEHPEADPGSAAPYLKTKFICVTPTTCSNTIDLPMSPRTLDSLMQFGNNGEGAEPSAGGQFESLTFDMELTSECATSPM
Target sequence in this assay (Q96SW2 whole entry): as the sequence (Q96SW2 whole entry partner) above

[10] = molecular target: Protein cereblon/E3 ubiquitin-protein ligase ZFP91 (Homo sapiens, UniProt Q96SW2+Q96JP5); test: Protac activity at CRBN/ZFP91 in human BxPC-3 cells assessed as induction of ZF91 degradation at upto 3 uM incubated for 16 hrs by western blot analysis; type: cell-based; details: dose microM <=3, time 16.0 hrs
In short: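 BxPC-3 cells treated for 4, 16 or 24 h across a concentration series. ZFP91 immunoblotted against GAPDH; bands quantified by densitometry, DC50 calculated from dose-response curves of the densitometry.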

[11] = molecular target: NAD(P)H dehydrogenase [quinone] 1 (Homo sapiens) (UniProt P15559); test: Binding affinity to NQO1 in human BxPC-3 cells assessed as thermal stability by measuring shift in melting temperature at 100 uM measured after 1 hr by cellular thermal shift assay; type: cell-based
[12] = tested on: BXPC-3; test: Binding affinity to PDI in human BxPC-3 cells assessed as thermal stability by measuring shift in melting temperature at 100 uM measured after 1 hr by cellular thermal shift assay; type: cell-based
[13] = tested on: BXPC-3; test: Antiproliferative activity against human BxPC-3 cells harboring ZFP91siRNA assessed as reduction in cell viability incubated for 48 hrs by MTT assay; type: functional, cell-based; details: BXPC-3, 48 h
In short: (§3)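 BxPC-3 cells were transfected with ZFP91 siRNA or scrambled control siRNA using Lipofectamine RNAiMAX in Opti-MEM, 5 pmol siRNA per complex. Compound was added together with the siRNA complex.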

[14] = tested on: BXPC-3; test: Reduction in NQO1 levels in human BxPC-3 cells at 2 uM incubated for 16 hrs by western blot analysis; type: functional, cell-based; in short: as §2
[15] = tested on: BXPC-3; test: Antiproliferative activity against ZFP91 knockdown human BxPC-3 cells assessed as reduction in cell viability incubated for 48 hrs by MTT assay; type: functional, cell-based; details: BXPC-3, 48 h; in short: as §3

Signal transducer and activator of transcription 3 (Homo sapiens), sequence (P40763 whole entry): as the sequence (P40763 whole entry) above
NAD(P)H dehydrogenase [quinone] 1 (Homo sapiens), sequence (P15559 whole entry): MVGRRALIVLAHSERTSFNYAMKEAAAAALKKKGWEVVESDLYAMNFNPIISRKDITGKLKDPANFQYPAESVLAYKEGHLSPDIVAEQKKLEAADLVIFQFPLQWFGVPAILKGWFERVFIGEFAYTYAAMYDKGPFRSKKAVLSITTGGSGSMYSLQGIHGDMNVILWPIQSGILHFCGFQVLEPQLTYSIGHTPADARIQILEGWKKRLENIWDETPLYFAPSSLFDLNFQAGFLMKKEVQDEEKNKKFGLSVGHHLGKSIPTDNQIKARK
Protein cereblon/E3 ubiquitin-protein ligase ZFP91, sequence (Q96JP5 2-570 partner limits assumed): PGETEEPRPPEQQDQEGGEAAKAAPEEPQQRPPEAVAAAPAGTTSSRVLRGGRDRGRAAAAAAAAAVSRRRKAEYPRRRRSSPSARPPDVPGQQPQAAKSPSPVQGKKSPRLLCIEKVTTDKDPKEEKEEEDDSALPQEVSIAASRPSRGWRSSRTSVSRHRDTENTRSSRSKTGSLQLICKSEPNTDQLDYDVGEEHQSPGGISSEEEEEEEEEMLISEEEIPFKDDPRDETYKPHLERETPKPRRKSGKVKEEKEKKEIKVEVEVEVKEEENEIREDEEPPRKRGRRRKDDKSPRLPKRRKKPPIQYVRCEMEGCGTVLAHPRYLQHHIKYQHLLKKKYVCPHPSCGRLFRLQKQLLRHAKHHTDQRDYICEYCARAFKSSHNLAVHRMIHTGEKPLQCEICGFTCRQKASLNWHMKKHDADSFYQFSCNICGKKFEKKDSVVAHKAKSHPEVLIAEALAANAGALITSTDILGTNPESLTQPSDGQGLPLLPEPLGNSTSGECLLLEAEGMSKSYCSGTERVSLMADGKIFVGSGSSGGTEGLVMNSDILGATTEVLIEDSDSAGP
Protein cereblon/E3 ubiquitin-protein ligase ZFP91, sequence (Q96SW2 whole entry): as the sequence (Q96SW2 whole entry partner) above

SMILES	pIC50 [1]	pIC50 [2]	pIC50 [3]	further results
Cc1ncsc1-c1ccc(CNC(=O)[C@@H]2C[C@@H](O)CN2C(=O)[C@@H](NC(=O)COCCOCCNC(=O)c2cc3c(o2)C(=O)c2ccccc2C3=O)C(C)(C)C)cc1	< 4.52	< 4.52	4.84	–
O=C1CCC(N2C(=O)c3cccc(NCCNC(=O)c4cc5c(o4)C(=O)c4ccccc4C5=O)c3C2=O)C(=O)N1 (centres undefined)	< 4.52	5.77	5.40	–
O=C(COc1cccc2c1C(=O)N(C1CCC(=O)NC1=O)C2=O)NCCOCCOCCOCCNC(=O)c1cc2c(o1)C(=O)c1ccccc1C2=O (centres undefined)	–	5.22	5.43	–
O=C1CCC(N2C(=O)c3cccc(NCCOCCNC(=O)c4cc5c(o4)C(=O)c4ccccc4C5=O)c3C2=O)C(=O)N1 (centres undefined)	–	5.34	5.59	–
O=C1CCC(N2C(=O)c3cccc(C#CCCCNC(=O)c4cc5c(o4)C(=O)c4ccccc4C5=O)c3C2=O)C(=O)N1 (centres undefined)	4.73	5.28	5.68	–
O=C(COc1cccc2c1C(=O)N(C1CCC(=O)NC1=O)C2=O)NCCOCCOCCNC(=O)c1cc2c(o1)C(=O)c1ccccc1C2=O (centres undefined)	–	4.69	4.78	–
O=C(COc1cccc2c1C(=O)N(C1CCC(=O)NC1=O)C2=O)NCCCCNC(=O)c1cc2c(o1)C(=O)c1ccccc1C2=O (centres undefined)	< 4.52	4.62	4.98	–
O=C1CCC(N2C(=O)c3cccc(NCCN4CCN(CCNC(=O)c5cc6c(o5)C(=O)c5ccccc5C6=O)CC4)c3C2=O)C(=O)N1 (centres undefined)	–	4.59	4.74	–
O=C1CCC(N2C(=O)c3cccc(NCCC4CCN(CCNC(=O)c5cc6c(o5)C(=O)c5ccccc5C6=O)CC4)c3C2=O)C(=O)N1 (centres undefined)	–	5.96	5.96	–
O=C(NCCN1CCCCC1)c1cc2c(o1)C(=O)c1ccccc1C2=O	–	–	–	inhibition [4]: Active; Activity [5]: inactive
O=C1CCC(N2C(=O)c3cccc(NCCCCCNC(=O)c4cc5c(o4)C(=O)c4ccccc4C5=O)c3C2=O)C(=O)N1 (centres undefined)	< 5.00	5.49	5.74	–
O=C1CCC(N2C(=O)c3cccc(NCCCCNC(=O)c4cc5c(o4)C(=O)c4ccccc4C5=O)c3C2=O)C(=O)N1 (centres undefined)	–	5.39	5.80	–
O=C1CCC(N2C(=O)c3cccc(NCCCCCCNC(=O)c4cc5c(o4)C(=O)c4ccccc4C5=O)c3C2=O)C(=O)N1 (centres undefined)	–	5.38	5.52	–
O=C1CCC(N2C(=O)c3cccc(NCCOCCOCCOCCNC(=O)c4cc5c(o4)C(=O)c4ccccc4C5=O)c3C2=O)C(=O)N1 (centres undefined)	4.95	5.35	5.68	–
CN1C(=O)CCC(N2C(=O)c3cccc(NCCCCCC4CCN(CCNC(=O)c5cc6c(o5)C(=O)c5ccccc5C6=O)CC4)c3C2=O)C1=O (centres undefined)	< 4.52	5.47	5.57	inhibition [6]: Active; Activity [7]: inactive
O=C1CCC(N2C(=O)c3cccc(OCCOCCOCCNC(=O)c4cc5c(o4)C(=O)c4ccccc4C5=O)c3C2=O)C(=O)N1 (centres undefined)	–	5.09	5.42	–
O=C1CCC(N2C(=O)c3cccc(NCCOCCOCCOCCOCCOCCOCCNC(=O)c4cc5c(o4)C(=O)c4ccccc4C5=O)c3C2=O)C(=O)N1 (centres undefined)	4.97	5.12	5.30	–
O=C1CCC(N2C(=O)c3cccc(NCCOCCOCCOCCOCCNC(=O)c4cc5c(o4)C(=O)c4ccccc4C5=O)c3C2=O)C(=O)N1 (centres undefined)	< 5.00	5.00	5.36	–
O=C1CCC(N2C(=O)c3cccc(NCCCNC(=O)c4cc5c(o4)C(=O)c4ccccc4C5=O)c3C2=O)C(=O)N1 (centres undefined)	–	5.46	5.57	–
CC(=O)c1cc2c(o1)C(=O)c1ccccc1C2=O [NAPABUCASIN]	4.98	5.85	5.92	inhibition [8]: Active; DC50 [9]: 2.1 µM; Activity [10]: inactive; Activity [11]: Active; Activity [12]: Active; pIC50 [13]: 5.89; inhibition [14]: Active; pIC50 [15]: 5.74
O=C1CCC(N2C(=O)c3cccc(NCCCC4CCN(CCNC(=O)c5cc6c(o5)C(=O)c5ccccc5C6=O)CC4)c3C2=O)C(=O)N1 (centres undefined)	–	6.22	–	–
O=C1CCC(N2C(=O)c3cccc(OCCCCNC(=O)c4cc5c(o4)C(=O)c4ccccc4C5=O)c3C2=O)C(=O)N1 (centres undefined)	< 5.00	5.38	5.70	–
O=C1CCC(N2C(=O)c3ccc(NCCOCCOCCNC(=O)c4cc5c(o4)C(=O)c4ccccc4C5=O)cc3C2=O)C(=O)N1 (centres undefined)	< 5.00	–	–	–
Nc1cccc2c1C(=O)N(C1CCC(=O)NC1=O)C2=O (centres undefined) [POMALIDOMIDE]	–	< 4.52	< 4.52	–
Cc1ncsc1-c1ccc(CNC(=O)[C@@H]2C[C@@H](O)CN2C(=O)[C@@H](NC(=O)COCCNC(=O)c2cc3c(o2)C(=O)c2ccccc2C3=O)C(C)(C)C)cc1	< 4.52	< 4.52	4.80	–
O=C1CCC(N2Cc3c(CCCCCNC(=O)c4cc5c(o4)C(=O)c4ccccc4C5=O)cccc3C2=O)C(=O)N1 (centres undefined)	–	4.86	5.19	–
O=C1CCC(N2Cc3c(NCCOCCOCCNC(=O)c4cc5c(o4)C(=O)c4ccccc4C5=O)cccc3C2=O)C(=O)N1 (centres undefined)	< 4.52	–	4.86	–

From ChEMBL document CHEMBL4706672 (J Med Chem, 2021)
